From ChEMBL document CHEMBL1139673, “Factor VIIa inhibitors: gaining selectivity within the trypsin family” (Bioorg Med Chem Lett, 2006)

Assays:
Homo sapiens = species: Homo sapiens; experiment: Selectivity for factor 7a versus trypsin
In short: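 Apparent Ki (Morrison tight-binding fit) from two chromogenic assays, both at room temperature with substrate at Km and A405 monitored over time. FVIIa: 7 nM factor VII with 11 nM recombinant soluble human tissue factor in Tris pH 7.4, NaCl, 5.0 mM CaCl2, 1.5 mM EDTA, Tween 20, 10% DMSO; CH3SO2-D-CHA-But-Arg-pNA 500 µM. Trypsin: 10 nM, same buffer without CaCl2; Tosyl-Gly-Pro-Lys-pNA 25 µM.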

Coagulation factor VII = target: T1, Coagulation factor VII (Homo sapiens, UniProt P08709); experiment: Binding affinity to factor 7a
T1 sequence (P08709 whole entry): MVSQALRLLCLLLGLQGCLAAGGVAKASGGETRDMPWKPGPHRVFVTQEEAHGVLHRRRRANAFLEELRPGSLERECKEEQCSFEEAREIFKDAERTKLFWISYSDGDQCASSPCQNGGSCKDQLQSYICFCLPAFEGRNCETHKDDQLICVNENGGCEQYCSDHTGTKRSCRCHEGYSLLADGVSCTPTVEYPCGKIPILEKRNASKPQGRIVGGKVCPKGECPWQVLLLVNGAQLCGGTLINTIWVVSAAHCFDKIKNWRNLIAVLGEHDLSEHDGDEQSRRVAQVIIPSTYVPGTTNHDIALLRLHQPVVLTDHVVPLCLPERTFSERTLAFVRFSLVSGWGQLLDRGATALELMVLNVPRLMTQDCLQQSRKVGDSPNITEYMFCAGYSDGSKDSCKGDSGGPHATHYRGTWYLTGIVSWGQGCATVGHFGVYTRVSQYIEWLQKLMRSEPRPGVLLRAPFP

Row | Selectivity ratio (Homo sapiens) | Ki (Coagulation factor VII) [nM] | Structure (SMILES)
1 | 108 | – | Cc1cccc(-c2cc(C(CC(=O)O)C(=O)O)cc(-c3nc4cc(C(=N)N)ccc4[nH]3)c2O)c1 (stereo unspecified)
2 | 1080 | 29 | Cc1cc(C)cc(-c2cc(C(CC(=O)O)C(=O)O)cc(-c3nc4cc(C(=N)N)ccc4[nH]3)c2O)c1 (stereo unspecified)
3 | 216 | – | N=C(N)c1ccc2[nH]c(-c3cc(C(CC(=O)O)C(=O)O)cc(-c4cccc(CO)c4)c3O)nc2c1 (stereo unspecified)
4 | 39 | 210 | N=C(N)c1ccc2[nH]c(-c3cc(C(CC(=O)O)C(=O)O)cc(-c4cc(Cl)cc(Cl)c4Cl)c3O)nc2c1 (stereo unspecified)
5 | 25 | – | N=C(N)c1ccc2[nH]c(-c3cc(C(CC(=O)O)C(=O)O)cc(-c4ccccc4[N+](=O)[O-])c3O)nc2c1 (stereo unspecified)
6 | 40 | – | CC(C)c1cccc(-c2cc(C(CC(=O)O)C(=O)O)cc(-c3nc4cc(C(=N)N)ccc4[nH]3)c2O)c1 (stereo unspecified)
7 | 99 | 88 | N=C(N)c1ccc2[nH]c(-c3cc(C(CC(=O)O)C(=O)O)cc(-c4cccc(O)c4)c3O)nc2c1 (stereo unspecified)
8 | 2 | – | N=C(N)c1ccc2[nH]c(-c3cc(C(CC(=O)O)C(=O)O)cc(-c4ccc(Cl)cc4)c3O)nc2c1 (stereo unspecified)
9 | 31 | 550 | N=C(N)c1ccc2[nH]c(-c3cc(C(CC(=O)O)C(=O)O)cc(-c4cccnc4)c3O)nc2c1 (stereo unspecified)
10 | 98 | – | N=C(N)c1ccc2[nH]c(-c3cc(C(CC(=O)O)C(=O)O)cc(-c4cc(Cl)cc(Cl)c4)c3O)nc2c1 (stereo unspecified)
11 | – | 420 | Cc1ccc(-c2cc(C(CC(=O)O)C(=O)O)cc(-c3nc4ccc(C(=N)N)cc4[nH]3)c2O)cc1 (stereo unspecified)
12 | 103 | 64 | N=C(N)c1ccc2[nH]c(-c3cc(C(CC(=O)O)C(=O)O)cc(-c4ccccc4CS)c3O)nc2c1 (stereo unspecified)
13 | 52 | 330 | COc1ccc(F)cc1-c1cc(C(CC(=O)O)C(=O)O)cc(-c2nc3cc(C(=N)N)ccc3[nH]2)c1O (stereo unspecified)
14 | 54 | 280 | COc1ccc(C#N)cc1-c1cc(C(CC(=O)O)C(=O)O)cc(-c2nc3cc(C(=N)N)ccc3[nH]2)c1O (stereo unspecified)
15 | 59 | 66 | N=C(N)c1ccc2[nH]c(-c3cc(C(CC(=O)O)C(=O)O)cc(-c4cccc(Cl)c4)c3O)nc2c1 (stereo unspecified)
16 | 35 | 250 | N=C(N)c1ccc2[nH]c(-c3cc(C(CC(=O)O)C(=O)O)cc(-c4cc(Cl)ccc4Cl)c3O)nc2c1 (stereo unspecified)
17 | 1 | 2250 | COc1ccc(-c2cc(C(CC(=O)O)C(=O)O)cc(-c3nc4cc(C(=N)N)ccc4[nH]3)c2O)cc1 (stereo unspecified)
18 | 8500 | 6 | N=C(N)c1ccc2[nH]c(-c3cc(C(CC(=O)O)C(=O)O)cc(-c4cc([N+](=O)[O-])ccc4O)c3O)nc2c1 (stereo unspecified)
19 | 41 | – | N=C(N)c1ccc2[nH]c(-c3cc(C(CC(=O)O)C(=O)O)cc(-c4ccccc4N)c3O)nc2c1 (stereo unspecified)

Row | Selectivity ratio (Homo sapiens) | Ki (Coagulation factor VII) [nM] | Structure (SMILES)
20 | – | 21 | N=C(N)c1ccc2nc(-c3cc(C(CC(=O)O)C(=O)O)cc(-c4cccc(CO)c4)c3O)[nH]c2c1 (stereo unspecified)
21 | 421 | 14 | N=C(N)c1ccc2[nH]c(-c3cc(C(CC(=O)O)C(=O)O)cc(-c4cc(Cl)cc(Cl)c4O)c3O)nc2c1 (stereo unspecified)
22 | 34 | – | N=C(N)c1ccc2[nH]c(-c3cc(C(CC(=O)O)C(=O)O)cc(-c4ccc(F)c(Cl)c4)c3O)nc2c1 (stereo unspecified)
23 | 118 | – | CC(=O)Nc1cccc(-c2cc(C(CC(=O)O)C(=O)O)cc(-c3nc4cc(C(=N)N)ccc4[nH]3)c2O)c1 (stereo unspecified)
24 | – | 76 | CC(C)c1cccc(-c2cc(C(CC(=O)O)C(=O)O)cc(-c3nc4ccc(C(=N)N)cc4[nH]3)c2O)c1 (stereo unspecified)
25 | – | 440 | N=C(N)c1ccc2nc(-c3cc(C(CC(=O)O)C(=O)O)cc(-c4ccc(Cl)cc4)c3O)[nH]c2c1 (stereo unspecified)
26 | 16 | 730 | N=C(N)c1ccc2[nH]c(-c3cc(C(CC(=O)O)C(=O)O)cc(-c4ccccc4CO)c3O)nc2c1 (stereo unspecified)
27 | 8 | – | Cc1ccc(-c2cc(C(CC(=O)O)C(=O)O)cc(-c3nc4cc(C(=N)N)ccc4[nH]3)c2O)cc1 (stereo unspecified)
28 | 16 | 500 | Cc1ccccc1-c1cc(C(CC(=O)O)C(=O)O)cc(-c2nc3cc(C(=N)N)ccc3[nH]2)c1O (stereo unspecified)
29 | 4400 | – | N=C(N)c1ccc2[nH]c(-c3cc(C(CC(=O)O)C(=O)O)cc(-c4cc(F)ccc4O)c3O)nc2c1 (stereo unspecified)
30 | 2960 | 12 | N#Cc1ccc(O)c(-c2cc(C(CC(=O)O)C(=O)O)cc(-c3nc4cc(C(=N)N)ccc4[nH]3)c2O)c1 (stereo unspecified)
31 | 1080 | 13 | N=C(N)c1ccc2[nH]c(-c3cc(C(CC(=O)O)C(=O)O)cc(-c4ccccc4O)c3O)nc2c1 (stereo unspecified)
32 | 1790 | 10 | N=C(N)c1ccc2[nH]c(-c3cc(C(CC(=O)O)C(=O)O)cc(-c4cc(N)ccc4O)c3O)nc2c1 (stereo unspecified)
33 | – | 420 | N=C(N)c1ccc2nc(-c3cc(C(CC(=O)O)C(=O)O)cc(-c4ccccc4N)c3O)[nH]c2c1 (stereo unspecified)
34 | – | 22 | N=C(N)c1ccc2nc(-c3cc(C(CC(=O)O)C(=O)O)cc(-c4ccccc4[N+](=O)[O-])c3O)[nH]c2c1 (stereo unspecified)
35 | 71 | 77 | N#Cc1cccc(-c2cc(C(CC(=O)O)C(=O)O)cc(-c3nc4cc(C(=N)N)ccc4[nH]3)c2O)c1 (stereo unspecified)
36 | 102 | 54 | Cc1cccc(NC(=O)Cc2cc(C(CC(=O)O)C(=O)O)cc(-c3nc4cc(C(=N)N)ccc4[nH]3)c2O)c1 (stereo unspecified)
37 | 250 | 36 | N=C(N)c1ccc2[nH]c(-c3cc(C(CC(=O)O)C(=O)O)cc(-c4cccc(N)c4)c3O)nc2c1 (stereo unspecified)
38 | 91 | 74 | N=C(N)c1ccc2[nH]c(-c3cc(C(CC(=O)O)C(=O)O)cc(-c4ccccc4)c3O)nc2c1 (stereo unspecified)

Row | Selectivity ratio (Homo sapiens) | Ki (Coagulation factor VII) [nM] | Structure (SMILES)
39 | 2500 | 5.4 | N=C(N)c1ccc2[nH]c(-c3cc(C(CC(=O)O)C(=O)O)cc(-c4cc(Cl)ccc4O)c3O)nc2c1 (stereo unspecified)
40 | – | 27 | N=C(N)c1ccc2nc(-c3cc(C(CC(=O)O)C(=O)O)cc(-c4cc(Cl)cc(Cl)c4)c3O)[nH]c2c1 (stereo unspecified)
41 | – | 130 | N=C(N)c1ccc2nc(-c3cc(C(CC(=O)O)C(=O)O)cc(-c4ccc(F)c(Cl)c4)c3O)[nH]c2c1 (stereo unspecified)
42 | 115 | – | N=C(N)c1ccc2[nH]c(-c3cc(C(CC(=O)O)C(=O)O)cc(-c4cc(F)cc(F)c4)c3O)nc2c1 (stereo unspecified)
43 | 192 | 25 | N=C(N)c1ccc2[nH]c(-c3cc(C(CC(=O)O)C(=O)O)cc(-c4c(O)cc(Cl)cc4Cl)c3O)nc2c1 (stereo unspecified)
44 | 197 | 33 | CC(=O)c1cccc(-c2cc(C(CC(=O)O)C(=O)O)cc(-c3nc4cc(C(=N)N)ccc4[nH]3)c2O)c1 (stereo unspecified)
45 | 18 | 780 | N=C(N)c1ccc2[nH]c(-c3cc(C(CC(=O)O)C(=O)O)cc(-c4cccc(CN)c4)c3O)nc2c1 (stereo unspecified)
46 | 44 | – | N=C(N)c1ccc2[nH]c(-c3cc(C(CC(=O)O)C(=O)O)cc(-c4cccc(Cl)c4Cl)c3O)nc2c1 (stereo unspecified)
47 | – | 68 | N=C(N)c1ccc2nc(-c3cc(C(CC(=O)O)C(=O)O)cc(-c4cc(F)cc(F)c4)c3O)[nH]c2c1 (stereo unspecified)
48 | – | 38 | Cc1cccc(-c2cc(C(CC(=O)O)C(=O)O)cc(-c3nc4ccc(C(=N)N)cc4[nH]3)c2O)c1 (stereo unspecified)
49 | 268 | – | N=C(N)c1ccc2[nH]c(-c3cc(C(CC(=O)O)C(=O)O)cc(-c4cccc([N+](=O)[O-])c4)c3O)nc2c1 (stereo unspecified)
50 | 1 | 16000 | CC(C)(C)c1ccc(-c2cc(C(CC(=O)O)C(=O)O)cc(-c3nc4cc(C(=N)N)ccc4[nH]3)c2O)cc1 (stereo unspecified)
51 | 51 | 120 | N=C(N)c1ccc2[nH]c(-c3cc(C(CC(=O)O)C(=O)O)cc(-c4cccc(OC(F)F)c4)c3O)nc2c1 (stereo unspecified)
52 | – | 270 | N=C(N)c1ccc2nc(-c3cc(C(CC(=O)O)C(=O)O)cc(-c4cccc(Cl)c4Cl)c3O)[nH]c2c1 (stereo unspecified)
53 | 398 | 9 | N=C(N)c1ccc2[nH]c(-c3cc(C(CC(=O)O)C(=O)O)cc(-c4cc(Cl)cc(Br)c4O)c3O)nc2c1 (stereo unspecified)
54 | – | 110 | CC(=O)Nc1cccc(-c2cc(C(CC(=O)O)C(=O)O)cc(-c3nc4ccc(C(=N)N)cc4[nH]3)c2O)c1 (stereo unspecified)
55 | 10 | 880 | N=C(N)c1ccc2[nH]c(-c3cc(C(CC(=O)O)C(=O)O)cc(-c4ccc(O)cc4)c3O)nc2c1 (stereo unspecified)
56 | 1 | 6400 | N=C(N)c1ccc2[nH]c(-c3cc(C(CC(=O)O)C(=O)O)ccc3O)nc2c1 (stereo unspecified)
